Measured values as given in ChEMBL document CHEMBL4265954, “Discovery of potent liver-selective stearoyl-CoA desaturase-1 (SCD1) inhibitors, thiazole-4-acetic acid derivatives, for the treatment of diabetes, hepatic steatosis, and obesity” (Eur J Med Chem, 2018).

What was measured:
Mus musculus [1] = experiment: Ex vivo inhibition of SCD1 in C57BL/6J mouse eyelid assessed as residual activity at 1 mg/kg, po treated for 6 hrs followed by incubation with [14C]stearoyl-CoA substrate for 30 mins by TLC assay relative to control; assay type: organism-based
Outline: (§1)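 Male 6-week-old C57BL/6J mice dosed orally as a suspension in 0.5% methylcellulose. Liver or eyelid was taken 6 or 24 h later and homogenized in 100 mM Tris-HCl pH 7.4 with 0.25 M sucrose. S9 was obtained at 10,000 × g, 4 °C. S9 was incubated with [14C]stearoyl-CoA, NADH, MgCl2 and cytochrome b5 at room temperature, 10 min for liver and 30 min for eyelid. Lipids were saponified and run on AgNO3 TLC to quantify stearate and oleate. Result is % of vehicle control.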

Stearoyl-CoA desaturase = biological target: T1, Stearoyl-CoA desaturase (Homo sapiens, UniProt O00767); experiment: Inhibition of recombinant human SCD1 expressed in baculovirus expression system assessed as reduction in [3H]H2O production using stearoyl [9,10-3H]CoA as substrate in presence of NADH incubated for 30 mins by scintillation counting method
T1 sequence (O00767 whole entry): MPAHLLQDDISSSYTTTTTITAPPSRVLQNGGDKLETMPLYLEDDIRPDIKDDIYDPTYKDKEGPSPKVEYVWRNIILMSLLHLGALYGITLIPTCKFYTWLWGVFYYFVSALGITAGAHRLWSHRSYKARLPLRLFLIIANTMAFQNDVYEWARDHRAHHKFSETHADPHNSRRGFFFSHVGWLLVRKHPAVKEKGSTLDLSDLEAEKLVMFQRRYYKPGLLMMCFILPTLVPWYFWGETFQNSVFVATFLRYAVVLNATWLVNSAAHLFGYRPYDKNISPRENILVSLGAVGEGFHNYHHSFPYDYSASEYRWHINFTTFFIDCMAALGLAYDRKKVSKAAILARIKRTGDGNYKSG
Outline: (§2)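 Desaturation of [9,10-3H]stearoyl-CoA measured as released [3H]H2O. Water was separated from charcoal-adsorbed substrate by filtration and counted by scintillation. Remaining activity = (compound − background)/(control − background). DMSO wells served as control and pre-stopped wells as background. IC50 was interpolated from the two points bracketing 50%.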

Mus musculus [2] = experiment: Ex vivo inhibition of SCD1 in C57BL/6J mouse liver assessed as residual activity at 1 mg/kg, po treated for 6 hrs followed by incubation with [14C]stearoyl-CoA substrate for 10 mins by TLC assay relative to control; assay type: functional; outline: as §1
Acyl-CoA desaturase 1 = biological target: T2, Acyl-CoA desaturase 1 (Mus musculus, UniProt P13516); experiment: Inhibition of mouse liver microsome SCD assessed as reduction in [3H]H2O production using stearoyl [9,10-3H]CoA as substrate in presence of NADH incubated for 30 mins by scintillation counting method; assay type: microsomes; outline: as §2
T2 sequence (P13516 whole entry): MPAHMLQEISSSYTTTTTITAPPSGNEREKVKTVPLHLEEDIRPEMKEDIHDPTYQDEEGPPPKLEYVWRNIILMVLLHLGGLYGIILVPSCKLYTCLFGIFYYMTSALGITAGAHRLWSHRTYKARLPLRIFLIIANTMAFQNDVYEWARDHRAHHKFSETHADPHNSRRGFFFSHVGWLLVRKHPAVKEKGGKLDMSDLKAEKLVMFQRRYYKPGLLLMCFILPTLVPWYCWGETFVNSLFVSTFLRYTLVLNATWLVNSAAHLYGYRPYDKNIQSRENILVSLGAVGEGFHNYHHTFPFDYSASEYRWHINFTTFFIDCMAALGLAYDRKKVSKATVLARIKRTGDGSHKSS

[3] = Inhibition of acetyl-CoA acetyltransferase (unknown origin); design: species or system Homo sapiens
[4] = biological target: Acyl-CoA (8-3)-desaturase (Homo sapiens, UniProt O60427); experiment: Inhibition of delta-5 fatty acid desaturase (unknown origin)
Sequence of Acyl-CoA (8-3)-desaturase (O60427 whole entry): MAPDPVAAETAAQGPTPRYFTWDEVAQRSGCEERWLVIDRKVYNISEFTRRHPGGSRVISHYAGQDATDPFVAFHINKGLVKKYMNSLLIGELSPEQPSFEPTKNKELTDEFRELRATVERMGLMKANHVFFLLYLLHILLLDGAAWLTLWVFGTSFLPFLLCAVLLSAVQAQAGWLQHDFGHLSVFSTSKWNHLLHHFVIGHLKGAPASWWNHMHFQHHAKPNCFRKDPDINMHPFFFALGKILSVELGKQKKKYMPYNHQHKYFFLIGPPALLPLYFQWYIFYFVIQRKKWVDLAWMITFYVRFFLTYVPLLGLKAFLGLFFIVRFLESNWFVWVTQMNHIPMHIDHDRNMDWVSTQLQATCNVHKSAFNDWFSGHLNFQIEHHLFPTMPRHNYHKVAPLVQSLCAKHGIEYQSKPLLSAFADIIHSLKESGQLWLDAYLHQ

Mus musculus [5] = experiment: Ex vivo inhibition of SCD1 in C57BL/6J mouse liver assessed as residual activity at 10 mg/kg, po treated for 24 hrs followed by incubation with [14C]stearoyl-CoA substrate for 10 mins by TLC assay relative to control; assay type: functional; outline: as §1
Mus musculus [6] = experiment: Ex vivo inhibition of SCD1 in C57BL/6J mouse eyelid assessed as residual activity at 100 mg/kg, po treated for 24 hrs followed by incubation with [14C]stearoyl-CoA substrate for 30 mins by TLC assay relative to control; assay type: organism-based; outline: as §1

Row | SMILES | Activity (Mus musculus [1]) | IC50 (Stearoyl-CoA desaturase) | Activity (Mus musculus [2]) | also measured
1 | CCCCCCc1ccccc1NCc1ccc(C(=O)Nc2nc(CC(=O)O)cs2)cc1 | 119% | 3 nM | 31% | –
2 | O=C(Nc1ccncc1)c1ccc(COc2ccccc2Cl)cc1 | – | 1400 nM | – | IC50 (Acyl-CoA desaturase 1): 510 nM; IC50 [3]: > 30000 nM; IC50 [4]: > 30000 nM
3 | Cc1csc(NC(=O)c2ccc(CNc3ccccc3C(F)(F)F)s2)n1 | – | 9.7 nM | – | –
4 | O=C(O)CCc1cnc(NC(=O)c2ccc(CNc3ccccc3C(F)(F)F)cc2)s1 | – | 570 nM | – | –
5 | O=C(O)Cc1csc(NC(=O)c2ccc(CNc3ccccc3C(F)(F)F)s2)n1 | 124% | 9 nM | 51% | –
6 | Cc1csc(NC(=O)c2ccc(CNc3cccc(Cl)c3)cc2)n1 | – | 18 nM | – | –
7 | Cc1csc(NC(=O)N2CCC(CNc3ccccc3C(F)(F)F)CC2)n1 | – | 30 nM | – | –
8 | O=C(Nc1nc(CCO)cs1)c1ccc(CNc2ccccc2C(F)(F)F)cc1 | 136% | 4.2 nM | 33% | –
9 | Cc1csc(NC(=O)c2ccc(CNc3ccccc3C(=O)O)cc2)n1 | – | 3600 nM | – | –
10 | CCCCc1ccccc1NCc1ccc(C(=O)Nc2nc(CC(=O)O)cs2)cc1 | 74% | 5.5 nM | 76% | –
11 | CCCCCCc1ccccc1NCc1ccc(C(=O)Nc2nc(CCO)cs2)s1 | 104% | 4.5 nM | 12% | Activity (Mus musculus [5]): 12%; Activity (Mus musculus [6]): 4%
12 | O=C(O)CCc1csc(NC(=O)c2ccc(CNc3ccccc3C(F)(F)F)cc2)n1 | – | 6.3 nM | – | –
13 | O=C(O)Cc1csc(NC(=O)c2ccc(CNc3ccccc3C(F)(F)F)cc2)n1 | 107% | 5.1 nM | 98% | –
14 | Cc1csc(NC(=O)c2ccc(CNc3ccccc3C)nc2)n1 | – | 310 nM | – | –
15 | O=C(Nc1ncc(CO)s1)c1ccc(CNc2ccccc2C(F)(F)F)cc1 | – | 2.8 nM | – | –
16 | Cc1csc(NC(=O)c2ccc(CNc3ccccc3Cl)cc2)n1 | – | 9.2 nM | – | –
17 | O=C(Nc1nc(CO)cs1)c1ccc(CNc2ccccc2C(F)(F)F)cc1 | 73% | 3.8 nM | 20% | Activity (Mus musculus [5]): 53%; Activity (Mus musculus [6]): 0%
18 | O=C(Nc1nc(CCO)cs1)c1ccc(CNc2ccccc2Cl)cc1 | 74% | 6.4 nM | 29% | Activity (Mus musculus [5]): 66%; Activity (Mus musculus [6]): 35%
19 | O=C(O)Cc1csc(NC(=O)c2ccc(CNc3ccccc3Cl)cc2)n1 | 132% | 13 nM | 72% | –
20 | Cc1ccccc1NCc1ccc(C(=O)Nc2nc(C(=O)O)cs2)cc1 | – | > 10000 nM | – | –
21 | CC(C)CCc1ccccc1NCc1ccc(C(=O)Nc2nc(CCO)cs2)cc1 | 63% | 5.3 nM | 26% | –
22 | O=C(Nc1nc(CO)c(C(=O)O)s1)c1ccc(CNc2ccccc2C(F)(F)F)cc1 | – | 22 nM | – | –
23 | Cc1csc(NC(=O)c2ccc(CNc3ccccc3C(F)(F)F)cc2)n1 | – | 4.1 nM | – | –
24 | O=C(O)CCCc1csc(NC(=O)c2ccc(CNc3ccccc3C(F)(F)F)cc2)n1 | – | 2700 nM | – | –
25 | CCCCCCc1ccccc1NCc1ccc(C(=O)Nc2nc(CC(=O)O)cs2)s1 | 88% | 4.8 nM | 12% | Activity (Mus musculus [5]): 13%; Activity (Mus musculus [6]): 52%

Row | SMILES | Activity (Mus musculus [1]) | IC50 (Stearoyl-CoA desaturase) | Activity (Mus musculus [2]) | also measured
26 | O=C(Nc1nc(CO)cs1)c1ccc(CNc2ccccc2C(F)(F)F)s1 | 33% | 5.1 nM | 9% | –
27 | O=C(Nc1nc(CCCO)c(CCO)s1)c1ccc(CNc2ccccc2C(F)(F)F)cc1 | – | 31 nM | – | –
28 | CC(C)CCc1ccccc1NCc1ccc(C(=O)Nc2nc(CC(=O)O)cs2)cc1 | 68% | 4.8 nM | 19% | –
29 | Cc1csc(NC(=O)c2ccc(COc3ccccc3Cl)cc2)n1 | – | 150 nM | – | –
30 | O=C(Nc1ncc(CCCO)s1)c1ccc(CNc2ccccc2C(F)(F)F)cc1 | – | 260 nM | – | –
31 | CCCCCCCCc1ccccc1NCc1ccc(C(=O)Nc2nc(CC(=O)O)cs2)cc1 | 127% | 4.5 nM | 15% | Activity (Mus musculus [5]): 74%; Activity (Mus musculus [6]): 71%
32 | CCCCCCCCc1ccccc1NCc1ccc(C(=O)Nc2nc(CC(=O)O)cs2)s1 | 77% | 17 nM | 7% | Activity (Mus musculus [5]): 11%; Activity (Mus musculus [6]): 8%
33 | O=C(Nc1nc(CCO)cs1)c1ccc(CNc2ccccc2C(F)(F)F)s1 | 171% | 3.9 nM | 10% | Activity (Mus musculus [5]): 27%; Activity (Mus musculus [6]): 8%
34 | O=C(Nc1ncc(CCO)s1)c1ccc(CNc2ccccc2C(F)(F)F)cc1 | – | 3.8 nM | – | –
35 | O=C(Nc1nc(CCCO)cs1)c1ccc(CNc2ccccc2C(F)(F)F)cc1 | 75% | 5.2 nM | 64% | –
36 | O=C(O)Cc1csc(NC(=O)c2ccc(CNc3ccccc3Cc3ccccc3)cc2)n1 | 76% | 5.5 nM | 18% | Activity (Mus musculus [5]): 53%; Activity (Mus musculus [6]): 100%
37 | O=C(O)Cc1csc(NC(=O)c2ccc(CNc3ccccc3-c3ccccc3)cc2)n1 | 187% | 8.7 nM | 74% | –
38 | Cc1csc(NC(=O)c2ccc(CNc3ccccc3C)cn2)n1 | – | 46 nM | – | –
39 | O=C(Nc1ncc(C(=O)O)s1)c1ccc(CNc2ccccc2C(F)(F)F)cc1 | – | 8.1 nM | – | –
40 | CCCc1ccccc1NCc1ccc(C(=O)Nc2nc(C)cs2)cc1 | – | 8.9 nM | – | –
41 | Cc1ccccc1NCc1ccc(C(=O)Nc2nc(CC(=O)O)cs2)cc1 | – | 14 nM | – | –
42 | CCCCc1ccccc1NCc1ccc(C(=O)Nc2nc(CCO)cs2)cc1 | 94% | 3 nM | 61% | –
43 | Cc1csc(NC(=O)c2ccc(CNc3ccc(Cl)cc3)cc2)n1 | – | 760 nM | – | –
44 | O=C(O)Cc1cnc(NC(=O)c2ccc(CNc3ccccc3C(F)(F)F)cc2)s1 | – | 58 nM | – | –
45 | O=C(Nc1nc(CO)cs1)c1ccc(CNc2ccccc2Cl)cc1 | 37% | 4.3 nM | 12% | –
46 | O=C(O)Cc1csc(NC(=O)c2ccc(CNc3ccccc3Cc3ccccc3)s2)n1 | 128% | 7.5 nM | 22% | Activity (Mus musculus [5]): 20%; Activity (Mus musculus [6]): 76%
47 | CCCCc1ccccc1NCc1ccc(C(=O)Nc2nc(CO)cs2)cc1 | 29% | 3.2 nM | 10% | –
48 | Cc1csc(NC(=O)c2ccc(CNc3ccccc3)cc2)n1 | – | 95 nM | – | –
49 | CC(C)CCc1ccccc1NCc1ccc(C(=O)Nc2nc(CC(=O)O)cs2)s1 | 160% | 6.7 nM | 19% | Activity (Mus musculus [5]): 34%; Activity (Mus musculus [6]): 84%
